Assay results published in ChEMBL document CHEMBL1909547, “Discovery of spiropiperidine-based potent and selective Orexin-2 receptor antagonists” (Bioorg Med Chem Lett, 2011).
Converted amounts (≈) assume the structure as drawn.

How the values were obtained:
Orexin receptor type 2 = molecular target: T1, Orexin receptor type 2 (Homo sapiens, UniProt O43614); assay: Antagonist activity at OX2R expressed in dihydrofolate reductase deficient CHO cells assessed as inhibition of orexin A-induced intracellular calcium mobilization by FLIPR assay; assay type: functional, cell-based
T1 sequence (O43614 whole entry): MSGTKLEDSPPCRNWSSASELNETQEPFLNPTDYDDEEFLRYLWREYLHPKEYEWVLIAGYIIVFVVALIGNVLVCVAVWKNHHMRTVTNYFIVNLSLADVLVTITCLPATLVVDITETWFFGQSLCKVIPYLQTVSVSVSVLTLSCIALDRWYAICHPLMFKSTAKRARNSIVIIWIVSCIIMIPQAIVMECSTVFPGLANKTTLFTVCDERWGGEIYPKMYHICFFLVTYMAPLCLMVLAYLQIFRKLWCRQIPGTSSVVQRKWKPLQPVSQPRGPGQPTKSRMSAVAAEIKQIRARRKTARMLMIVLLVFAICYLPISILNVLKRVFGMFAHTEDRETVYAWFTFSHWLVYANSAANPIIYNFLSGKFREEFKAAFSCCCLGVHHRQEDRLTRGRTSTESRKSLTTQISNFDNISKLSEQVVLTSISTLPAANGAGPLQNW

[1] = molecular target: T2, Orexin/Hypocretin receptor type 1 (Homo sapiens, UniProt O43613); assay: Antagonist activity at OX1R expressed in dihydrofolate reductase deficient CHO cells assessed as inhibition of orexin A-induced intracellular calcium mobilization by FLIPR assay; assay type: functional, cell-based
T2 sequence (O43613 whole entry): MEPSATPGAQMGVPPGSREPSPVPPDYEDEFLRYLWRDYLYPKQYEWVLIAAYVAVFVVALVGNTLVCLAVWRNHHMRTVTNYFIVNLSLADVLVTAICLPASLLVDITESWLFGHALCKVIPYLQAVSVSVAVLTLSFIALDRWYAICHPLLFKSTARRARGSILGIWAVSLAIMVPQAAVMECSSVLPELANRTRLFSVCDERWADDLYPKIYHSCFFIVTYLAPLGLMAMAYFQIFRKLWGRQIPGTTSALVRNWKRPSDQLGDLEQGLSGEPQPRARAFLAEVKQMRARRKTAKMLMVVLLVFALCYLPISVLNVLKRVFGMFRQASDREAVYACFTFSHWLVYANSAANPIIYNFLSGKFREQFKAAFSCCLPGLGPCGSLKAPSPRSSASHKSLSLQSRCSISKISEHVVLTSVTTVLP

[2] = Selectivity ratio of IC50 for OX1R to IC50 for OX2R
[3] = Solubility of the compound in stomach simulated fluid JP1; assay type: physicochemical
Summary of the method: (§1)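 Solubility was measured in the Japanese Pharmacopoeia dissolution fluids. JP1 is the first fluid, an acidic stomach-simulating solution. JP2 is the second fluid, a buffer that mimics intestinal pH.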

[4] = Solubility of the compound in intestine simulated fluid JP2; assay type: physicochemical; summary of the method: as §1
[5] = Lipophilicity, log D of the compound; assay type: physicochemical; conditions: octanol/water

Row | Structure (SMILES) | IC50 (Orexin receptor type 2) [nM] | IC50 [1] [nM] | Ratio IC50 [2] | solubility [3] [µg/mL] | solubility [4] [µg/mL] | logD [5]
1 | O=S(=O)(c1ccccc1)N1CCOC12CCN(c1cnc3ccccc3n1)CC2 | 230 | 1600 | 7 | – | – | –
2 | O=C(Nc1ccccc1)N1CCC2(OCCN2S(=O)(=O)c2ccccc2)C(F)(F)C1 (racemic) | 1000 | > 10000 | > 10 | 21000 (≈ 48 mM) | 18000 (≈ 41.1 mM) | 1.93
3 | O=C(Nc1ccccc1)N1CCC2(OCCN2S(=O)(=O)c2ccccc2)[C@@H](F)C1 (mixture of isomers) | 220 | 2500 | 11 | 8500 | 12000 | 1.5
4 | COc1ccc(S(=O)(=O)N2CCOC23CCN(C(=O)Nc2ccccc2)CC3F)cc1 (racemic) | 87 | 1600 | 18 | 490 (≈ 1.09 mM) | 580 (≈ 1.29 mM) | 1.63
5 | O=C(Nc1ccccc1)N1CCC2(OCCN2S(=O)(=O)c2ccccc2)[C@H](F)C1 (mixture of isomers) | 170 | 280 | 1.6 | 45000 | 34000 | 2.04
6 | COc1ccc(S(=O)(=O)N2CCOC23CCN(C(=O)Nc2ccccc2)CC3F)cc1OC (stereo not given) | 3.3 | 1500 | 450 | 5900 (≈ 12.3 mM) | 4500 (≈ 9.38 mM) | 1.35
7 | O=C(Nc1ccccc1)N1CCC2(CC1)OCCN2S(=O)(=O)c1ccccc1 | 710 | 6300 | 8.9 | < 70 | 1700 (≈ 4.23 mM) | 1.82
8 | COc1cccc(S(=O)(=O)N2CCOC23CCN(C(=O)Nc2ccccc2)CC3F)c1 (racemic) | 130 | 2300 | 18 | 2100 (≈ 4.67 mM) | 2400 (≈ 5.34 mM) | 1.75
